Laboratory results published in ChEMBL document CHEMBL1127086, “Syntheses and biological evaluations of 3'-deoxy-3'-C-branched-chain-substituted nucleosides” (1993).
pEC50: −log10 of the molar value. Activity calls are given as the source filed them. The calls are words filed in the database; no cut-off is given here.

Assays:
L1210 = experiment: Tested in vitro for anticancer activity against replication of murine leukemia L1210 cell line after 72 hr incubation; type: functional; conditions: Mus musculus, L1210, 72 h; read-out: ED50 (the source's name)
How it was run: (§1)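 Suspension cultures at 37 °C, 5% CO₂. L1210, P388 and S-180 were grown in Fisher's medium and CCRF-CEM in RPMI 1640, each with 10% horse serum. Exponentially growing cells at 2 × 10⁴ cells/mL were exposed to various concentrations and counted at 24, 48 and 72 h. ED₅₀ for 50% growth inhibition at 72 h was estimated from dose-response curves, ≥2 independent experiments.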

CCRF-CEM = experiment: Tested in vitro for anticancer activity against replication of human CCRF-CEM lymphoblastic cell line after 72 hr incubation; type: functional; conditions: read-out: ED50 (the source's name); how it was run: as §1
MT2 [1] = experiment: Antiviral activity against HIV-1(HTLV-III B) in MT-2 cells; Not active uM concentration; type: functional, cell-based; conditions: Homo sapiens
How it was run: (§2)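 MT-2 cells, 1 × 10⁴ per well in triplicate wells, infected with HIV-1 (HTLV-III) at MOI 0.5 TCID₅₀/cell, then given serial drug dilutions. MTT added after 7 days. Antiviral effect taken from A₅₇₀ of infected cells compared with A₅₇₀ of uninfected drug-free cells. Concentrations tested up to 100 μM.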

[2] = Tested in vitro for anticancer activity against replication of murine Sarcoma 180 cell line after 72 h incubation; type: functional; conditions: Mus musculus, 180, 72 h; read-out: ED50 (the source's name); how it was run: as §1
P388 = experiment: Tested in vitro for anticancer activity against replication of murine leukemia P388 cell line after 72 hr incubation; type: functional; conditions: Mus musculus, P388, 72 h; read-out: ED50 (the source's name); how it was run: as §1
[3] = target: T1, Thymidine kinase, cytosolic (Homo sapiens) (UniProt P04183); experiment: […] thymidine kinase activity from K562 mammalian cells at 500 uM concentration; type: cell-based
T1 sequence (whole entry): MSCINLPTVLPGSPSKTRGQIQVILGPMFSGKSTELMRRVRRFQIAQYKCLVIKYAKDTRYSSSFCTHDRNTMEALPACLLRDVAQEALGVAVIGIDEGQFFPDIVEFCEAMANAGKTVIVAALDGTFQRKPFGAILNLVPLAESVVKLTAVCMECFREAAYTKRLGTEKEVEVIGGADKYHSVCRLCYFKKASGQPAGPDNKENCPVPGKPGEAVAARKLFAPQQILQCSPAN

[4] = test system: Thymidine kinase (Human herpesvirus 1); experiment: Antiviral activity against thymidine kinase from Herpes simplex virus type-1 (KOS Strain) infected HeLa (Bu-25-TK-) cells at 500 uM concentration
[5] = test system: Thymidine kinase (Human herpesvirus 2); experiment: Antiviral activity against thymidine kinase from Herpes simplex virus type-2 (333 Strain) infected HeLa (Bu-25-TK-) cells at 500 uM concentration
MT2 [6] = experiment: Antiviral activity against HIV-1(HTLV-III B) in MT-2 cells at 100 uM; Not active up to 100 uM concentration; type: functional, cell-based; conditions: Homo sapiens; how it was run: as §2

Compound	pEC50 (L1210)	pEC50 (CCRF-CEM)	pEC50 [2]	pEC50 (P388)	inhibition [3]	inhibition [4]	inhibition [5]	inhibition (MT2 [1])	inhibition (MT2 [6])
Cc1cn([C@@H]2O[C@H](CO)[C@@H](CN)[C@H]2O)c(=O)[nH]c1=O	< 4.00	< 4.00	< 4.00	< 4.00					
Cc1cn([C@@H]2O[C@H](CO)[C@@H](O)[C@@H]2O)c(=O)[nH]c1=O					5%				
Cc1cn([C@H]2C[C@H](CN=[N+]=[N-])[C@@H](CO)O2)c(=O)[nH]c1=O	< 4.00	< 4.00	< 4.00	< 4.00				inactive	
Cc1cn([C@@H]2O[C@H](CO)[C@@H](CO)[C@@H]2O)c(=O)[nH]c1=O	< 4.00	< 4.00	< 4.00	< 4.00	0.7%	11.7%	6.9%		
Cc1cn([C@H]2C[C@H](CF)[C@@H](CO)O2)c(=O)[nH]c1=O	< 4.00	< 4.00	< 4.00	< 4.00	5.4%	85.2%	4%		inactive
Cc1cn([C@@H]2O[C@H](CO)[C@@H](CO)[C@H]2O)c(=O)[nH]c1=O	< 4.00	< 4.00	< 4.00	< 4.00	3%	2.6%	0%		
Cc1cn([C@@H]2O[C@H](CO)[C@@H](CF)[C@H]2O)c(=O)[nH]c1=O	< 4.00	< 4.00	< 4.00	< 4.00	2.5%	7%	4.9%		inactive
Cc1cn([C@H]2C[C@H](CO)[C@@H](CO)O2)c(=O)[nH]c1=O	4.30	6.00	5.00	5.30	3%	59.1%	0%		
Cc1cn([C@H]2C[C@H](CN)[C@@H](CO)O2)c(=O)[nH]c1=O	< 4.00	< 4.00	< 4.00	< 4.00					

Now from value to molecule, other results behind:

pEC50 (L1210)	pEC50 (CCRF-CEM)	pEC50 [2]	pEC50 (P388)	inhibition [3]	inhibition [4]	inhibition [5]	Compound	inhibition (MT2 [1])	inhibition (MT2 [6])
5.00	< 4.00	< 4.00	< 4.00				Cc1cn([C@@H]2O[C@H](CO)[C@@H](CN=[N+]=[N-])[C@@H]2O)c(=O)[nH]c1=O	inactive	
< 4.00	< 4.00	< 4.00	< 4.00				Cc1cn([C@@H]2O[C@H](CO)[C@@H](CN=[N+]=[N-])[C@H]2O)c(=O)[nH]c1=O	inactive	
< 4.00	< 4.00	< 4.00	< 4.00	7.1%	13.8%	10.9%	Cc1cn([C@@H]2O[C@H](CO)[C@@H](CF)[C@@H]2O)c(=O)[nH]c1=O	inactive	
< 4.00	< 4.00	< 4.00	< 4.00				Cc1cn([C@@H]2O[C@H](CO)[C@@H](CN)[C@@H]2O)c(=O)[nH]c1=O		
